Source: ChEMBL document CHEMBL1240299, “C3-symmetric peptide scaffolds are functional mimetics of trimeric CD40L” (Nat Chem Biol, 2005)
Active and inactive are the calls of the source. The rule behind the calls is not given here. Non-standard residues stand in square brackets, D forms with d. Residues, ends and D or L forms follow the SMILES beside them. Groups on a side chain read outwards from the residue. Ahx = NCCCCCC(=O)O

Experiments:
[1] = target: T1, Tumor necrosis factor receptor superfamily member 5 (Homo sapiens, UniProt P25942); assay: Inhibition of recombinant human CD40L:mouse CD8 tail binding to human CD40 by surface plasmon resonance method
Procedure, shortened: (§1)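 hCD40:mIg was captured on an anti-mouse Ig chip. A fixed amount of soluble hCD40L:CD8 was premixed with increasing ligand concentrations, and the mixtures were injected at 25 °C in HBS-EP, 30 µl min⁻¹, 5 min association and 5 min dissociation. Regeneration was 50 mM HCl. Inhibition of CD40L binding was taken from reference-subtracted sensorgrams.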

[2] = tested on: BL-41; assay: Induction of apoptosis in CD40-positive human BL41 cells assessed as level of CD40 expression by mean fluorescence intensity; type: functional, cell-based
[3] = tested on: D1; assay: Induction of mouse D1 cell maturation assessed as CD86 expression at 5 to 10 uM after 48 hrs by flow cytometry in presence of 10 ug/ml LPS inhibitor polymyxin B; type: functional, cell-based
Procedure, shortened: (§2)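 D1 cells (2×10^5 ml⁻¹, 48 h preculture) were treated 48 h with inducers in fresh medium. Assays were also run with polymyxin B present to exclude LPS-driven activation, and LPS at 10 µg ml⁻¹ was the reference stimulus. Cells were harvested in PBS/EDTA and surface maturation markers were measured by flow cytometry.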

[4] = tested on: D1; assay: Induction of mouse D1 cell maturation assessed as CD80 expression at 5 to 10 uM after 48 hrs by flow cytometry in presence of 10 ug/ml LPS inhibitor polymyxin B; type: functional, cell-based; procedure, shortened: as §2
[5] = tested on: BL-41; assay: Induction of apoptosis in CD40-positive human BL41 cells assessed as detection of phosphatidylserine expression using annexin V-FITC and propidium iodine staining by flow cytometry; type: functional, cell-based
Procedure, shortened: (§3)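 BL41 Burkitt lymphoma cells in RPMI 1640 with 10% FBS were seeded at 5×10^5 ml⁻¹ and exposed to inducers at 37 °C (16 h). Apoptosis was read by flow cytometry, either as loss of DiOC₆(3) uptake (Δψm) or as annexin V–FITC/PI co-staining. Specific apoptosis % = (treated − control)×100/(100 − control). Values are means of three independent experiments.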

[6] = tested on: D1; assay: Induction of mouse D1 cell maturation assessed as CD54 expression at 5 to 10 uM after 48 hrs by flow cytometry in presence of 10 ug/ml LPS inhibitor polymyxin B; type: functional, cell-based; procedure, shortened: as §2
[7] = tested on: BL-41; assay: Induction of apoptosis in CD40-positive human BL41 cells assessed as decrease in mitochondrial membrane potential after 16 hrs by mean fluorescence intensity; type: functional, cell-based; procedure, shortened: as §3
[8] = tested on: BL-41; assay: Induction of apoptosis in CD40-positive human BL41 cells assessed as decrease in reduction in DiOC6 dye uptake after DAPI staining by epifluorescence microscopy; type: functional, cell-based
[9] = target: T1, Tumor necrosis factor receptor superfamily member 5; assay: Inhibition of recombinant human CD40L:mouse CD8 tail binding to human CD40 at 10 uM by surface plasmon resonance method; procedure, shortened: as §1
[10] = Activation of NF-kappaB pathway in mouse D1 cells assessed as increased degradation of IkappaBalpha protein by immunoblotting assay; type: functional, cell-based
Procedure, shortened: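 D1 dendritic cells grown in IMDM with 10% FBS and 30% NIH/3T3 supernatant as GM-CSF source; 2×10^5 cells ml⁻¹ precultured 48 h, then fresh medium with inducers added. Cells washed, harvested in PBS/2 mM EDTA, lysed and immunoblotted for IκBα, with actin as loading reference; IκBα/actin band intensity ratio reported.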

[11] = target: Tumor necrosis factor receptor superfamily member 3 (Homo sapiens) (UniProt P36941); assay: Binding affinity to human lymphotoxin beta receptor by surface plasmon resonance method
Procedure, shortened: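 TNFR:Fc fusion captured at 5 µl min⁻¹ on a CM5 chip precoated by amine coupling with rabbit anti-mouse Ig or goat anti-human Ig (~10,000 RU). Mimetics injected at several concentrations at 30 µl min⁻¹, 5 min association and 5 min dissociation, 25 °C, HBS-EP pH 7.4. Regeneration 30 s with 50 mM HCl. Control-channel sensorgrams subtracted and fitted to binding models.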

[12] = tested on: A20; assay: Induction of apoptosis in mouse CD40-expressing mouse A20 cells assessed as decrease in mitochondrial membrane potential after 16 hrs by mean fluorescence intensity; type: functional, cell-based
Procedure, shortened: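 Mouse A20 lymphoma cells treated at 37 °C and analysed by flow cytometry for reduced DiOC₆(3) uptake (loss of mitochondrial membrane potential). Result given as percentage specific apoptosis relative to untreated control cells.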

[13] = target: Tumor necrosis factor receptor superfamily member 10A (Homo sapiens) (UniProt O00220); assay: Binding affinity to human TNF-related apoptosis-inducing ligand receptor 1 by surface plasmon resonance method
Procedure, shortened: (§4)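 TNFR:Fc fusion proteins were captured on an anti-Ig-coated CM5 chip at equivalent protein mass. An irrelevant IgG2a served as control surface. Ligands were injected at several concentrations at 25 °C in HBS-EP running buffer, pH 7.4, 30 µl min⁻¹ flow, 5 min association and 5 min dissociation, with 50 mM HCl regeneration. Reference-subtracted sensorgrams were fitted to binding models.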

[14] = target: T2, Tumor necrosis factor receptor superfamily member 17 (Mus musculus) (UniProt O88472); assay: Binding affinity to mouse B-cell maturation protein by surface plasmon resonance method; procedure, shortened: as §4
T2 sequence (whole entry): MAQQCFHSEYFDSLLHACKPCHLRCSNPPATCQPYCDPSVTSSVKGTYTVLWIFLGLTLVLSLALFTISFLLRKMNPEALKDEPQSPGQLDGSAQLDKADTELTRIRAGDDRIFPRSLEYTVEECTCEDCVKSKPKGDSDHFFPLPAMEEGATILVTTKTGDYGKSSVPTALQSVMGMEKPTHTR

[15] = target: T3, Tumor necrosis factor receptor superfamily member EDAR (Homo sapiens) (UniProt Q9UNE0); assay: Binding affinity to human Ectodysplasin-A receptor by surface plasmon resonance method; procedure, shortened: as §4
T3 sequence (whole entry): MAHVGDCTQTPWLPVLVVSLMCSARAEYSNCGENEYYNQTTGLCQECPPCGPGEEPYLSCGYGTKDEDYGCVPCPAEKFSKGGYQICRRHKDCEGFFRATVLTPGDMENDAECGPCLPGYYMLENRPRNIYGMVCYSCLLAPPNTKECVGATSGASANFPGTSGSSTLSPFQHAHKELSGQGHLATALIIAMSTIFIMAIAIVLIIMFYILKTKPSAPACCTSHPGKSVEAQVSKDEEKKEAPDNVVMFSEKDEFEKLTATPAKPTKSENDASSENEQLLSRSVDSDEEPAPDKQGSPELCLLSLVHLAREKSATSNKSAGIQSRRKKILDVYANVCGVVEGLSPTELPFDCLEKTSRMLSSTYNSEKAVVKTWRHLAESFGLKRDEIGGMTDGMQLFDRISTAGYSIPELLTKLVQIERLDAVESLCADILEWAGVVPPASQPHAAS

[16] = target: T4, Tumor necrosis factor receptor superfamily member 1A (Homo sapiens) (UniProt P19438); assay: Binding affinity to human TNFR1 by surface plasmon resonance method; procedure, shortened: as §4
T4 sequence (whole entry): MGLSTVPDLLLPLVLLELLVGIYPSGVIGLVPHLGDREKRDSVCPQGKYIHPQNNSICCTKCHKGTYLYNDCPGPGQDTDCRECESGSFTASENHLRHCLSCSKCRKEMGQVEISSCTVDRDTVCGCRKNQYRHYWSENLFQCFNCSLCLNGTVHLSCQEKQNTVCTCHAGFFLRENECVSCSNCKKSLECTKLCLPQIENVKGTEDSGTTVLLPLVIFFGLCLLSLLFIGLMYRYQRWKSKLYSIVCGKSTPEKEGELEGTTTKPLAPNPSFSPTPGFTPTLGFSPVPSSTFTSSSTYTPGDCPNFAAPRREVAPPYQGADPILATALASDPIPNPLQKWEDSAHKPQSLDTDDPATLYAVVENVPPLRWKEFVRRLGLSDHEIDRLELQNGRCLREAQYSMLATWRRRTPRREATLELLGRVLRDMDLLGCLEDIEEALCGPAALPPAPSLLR

[17] = tested on: D1; assay: Induction of interleukin-12 production in mouse D1 cells by RT-PCR method; type: functional, cell-based
Procedure, shortened: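 D1 cells, precultured 48 h at 2×10^5 ml⁻¹, were given fresh medium containing inducers. After incubation, RNA was analysed by comparative RT-PCR for IL-12 p40 mRNA, with Gapdh as housekeeping control. LPS at 10 µg ml⁻¹ served as reference stimulus.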

[18] = target: T5, Tumor necrosis factor receptor superfamily member 1B (Homo sapiens) (UniProt P20333); assay: Binding affinity to human Tumor necrosis factor receptor 2 by surface plasmon resonance method; procedure, shortened: as §4
T5 sequence (whole entry): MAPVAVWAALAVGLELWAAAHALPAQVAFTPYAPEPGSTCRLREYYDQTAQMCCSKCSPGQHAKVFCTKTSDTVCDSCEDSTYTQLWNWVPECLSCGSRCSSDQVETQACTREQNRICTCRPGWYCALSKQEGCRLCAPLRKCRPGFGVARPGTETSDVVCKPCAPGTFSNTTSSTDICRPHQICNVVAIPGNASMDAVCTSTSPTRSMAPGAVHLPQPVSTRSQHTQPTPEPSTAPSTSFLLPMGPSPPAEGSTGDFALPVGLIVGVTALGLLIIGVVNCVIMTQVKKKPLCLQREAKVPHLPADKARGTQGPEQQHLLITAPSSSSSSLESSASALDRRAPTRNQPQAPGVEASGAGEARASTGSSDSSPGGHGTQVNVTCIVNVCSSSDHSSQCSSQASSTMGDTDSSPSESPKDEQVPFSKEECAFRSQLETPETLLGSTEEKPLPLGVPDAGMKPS

T1 sequence (P25942 whole entry): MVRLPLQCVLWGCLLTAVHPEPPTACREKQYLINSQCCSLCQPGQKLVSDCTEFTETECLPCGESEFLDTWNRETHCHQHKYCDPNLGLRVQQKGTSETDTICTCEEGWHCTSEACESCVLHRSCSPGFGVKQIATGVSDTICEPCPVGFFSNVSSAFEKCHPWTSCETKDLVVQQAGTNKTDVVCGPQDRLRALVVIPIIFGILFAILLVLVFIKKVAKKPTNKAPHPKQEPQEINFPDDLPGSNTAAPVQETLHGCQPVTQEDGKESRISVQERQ
Chain of Tumor necrosis factor receptor superfamily member 10A (Homo sapiens) (O00220 whole entry, the tested form may be a part): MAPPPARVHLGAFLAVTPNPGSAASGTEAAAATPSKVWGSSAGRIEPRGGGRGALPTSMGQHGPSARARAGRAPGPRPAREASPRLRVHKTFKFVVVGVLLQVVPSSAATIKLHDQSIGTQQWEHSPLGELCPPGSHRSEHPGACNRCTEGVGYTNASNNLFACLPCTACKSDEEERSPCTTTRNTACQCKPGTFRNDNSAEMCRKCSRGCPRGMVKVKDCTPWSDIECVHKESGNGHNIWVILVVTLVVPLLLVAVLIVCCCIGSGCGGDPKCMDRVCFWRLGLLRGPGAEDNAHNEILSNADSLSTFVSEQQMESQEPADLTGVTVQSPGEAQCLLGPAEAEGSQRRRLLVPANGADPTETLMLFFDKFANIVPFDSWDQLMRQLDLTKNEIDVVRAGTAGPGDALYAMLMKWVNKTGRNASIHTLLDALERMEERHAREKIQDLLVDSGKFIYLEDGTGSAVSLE
Chain of Tumor necrosis factor receptor superfamily member 3 (Homo sapiens) (P36941 whole entry, the tested form may be a part): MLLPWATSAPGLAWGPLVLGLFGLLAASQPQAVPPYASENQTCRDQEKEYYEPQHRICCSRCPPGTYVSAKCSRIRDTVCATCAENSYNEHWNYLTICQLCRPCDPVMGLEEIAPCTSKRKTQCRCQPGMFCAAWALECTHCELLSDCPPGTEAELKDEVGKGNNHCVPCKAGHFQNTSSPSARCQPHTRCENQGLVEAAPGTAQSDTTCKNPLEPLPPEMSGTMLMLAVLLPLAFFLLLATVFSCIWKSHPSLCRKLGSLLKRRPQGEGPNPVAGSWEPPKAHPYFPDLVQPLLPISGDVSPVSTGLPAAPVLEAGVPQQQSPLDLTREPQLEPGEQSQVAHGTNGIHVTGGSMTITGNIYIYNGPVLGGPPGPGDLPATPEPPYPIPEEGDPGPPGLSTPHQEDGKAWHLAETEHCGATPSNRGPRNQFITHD

| SMILES | inhibition [1] | Activity [2] | Activity [3] | Activity [4] | Activity [5] | Activity [6] | Activity [7] | Activity [8] | IC50 [1] [nM] | inhibition [9] [%] | Activity [10] | Activity [11] | Activity [12] | Activity [13] | Activity [14] | Activity [15] | Activity [16] | Activity [17] | Activity [18] |
| --- | --- | --- | --- | --- | --- | --- | --- | --- | --- | --- | --- | --- | --- | --- | --- | --- | --- | --- | --- |
| C[C@H]1NC(=O)[C@H](CCCCN)NC(=O)[C@@H](C)NC(=O)[C@H](CCCCN)NC(=O)[C@@H](C)NC(=O)[C@H](CCCCN)NC1=O | inactive | inactive | inactive | inactive | inactive | inactive | inactive | inactive |  |  |  |  |  |  |  |  |  |  |  |
| NCCCC[C@H](N)C(=O)NCC(=O)N[C@@H](Cc1ccc(O)cc1)C(=O)N[C@@H](Cc1ccc(O)cc1)C(=O)NCCCCCC(=O)NCCCOCC(COCCCNC(=O)CCCCCNC(=O)[C@H](Cc1ccc(O)cc1)NC(=O)[C@H](Cc1ccc(O)cc1)NC(=O)CNC(=O)[C@@H](N)CCCCN)(COCCCNC(=O)CCCCCNC(=O)[C@H](Cc1ccc(O)cc1)NC(=O)[C@H](Cc1ccc(O)cc1)NC(=O)CNC(=O)[C@@H](N)CCCCN)NC(=O)CCC(N)=O |  | inactive |  |  | inactive |  | inactive | inactive | > 10000 | 20 |  |  |  |  |  |  |  |  |  |
| C[C@@H](NC(=O)[C@H](CCCCNC(=O)CCCCCNC(=O)[C@H](Cc1ccc(O)cc1)NC(=O)[C@H](Cc1ccc(O)cc1)NC(=O)CNC(=O)[C@@H](N)CCCCN)NC(=O)[C@@H](C)NC(=O)[C@H](CCCCNC(=O)CCCCCNC(=O)[C@H](Cc1ccc(O)cc1)NC(=O)[C@H](Cc1ccc(O)cc1)NC(=O)CNC(=O)[C@@H](N)CCCCN)NC(=O)[C@@H](C)NC(=O)[C@@H](N)CCCCNC(=O)CCCCCNC(=O)[C@H](Cc1ccc(O)cc1)NC(=O)[C@H](Cc1ccc(O)cc1)NC(=O)CNC(=O)[C@@H](N)CCCCN)C(=O)O | inactive | inactive | inactive | inactive | inactive | inactive | inactive | inactive |  |  |  |  |  |  |  |  |  |  |  |
| NCCCC[C@H](N)C(=O)NCC(=O)N[C@@H](Cc1ccc(O)cc1)C(=O)N[C@@H](Cc1ccc(O)cc1)C(=O)NCCCCCC(=O)O (H-KGYY[Ahx]-OH) | inactive | inactive | inactive | inactive | inactive | inactive | inactive | inactive |  |  |  |  |  |  |  |  |  |  |  |
| C[C@H]1NC(=O)[C@H](CCCCNC(=O)CCCCCNC(=O)[C@H](Cc2ccc(O)cc2)NC(=O)[C@H](Cc2ccc(O)cc2)NC(=O)CNC(=O)[C@@H](N)CCCCN)NC(=O)[C@@H](C)NC(=O)[C@H](CCCCNC(=O)CCCCCNC(=O)[C@H](Cc2ccc(O)cc2)NC(=O)[C@H](Cc2ccc(O)cc2)NC(=O)CNC(=O)[C@@H](N)CCCCN)NC(=O)[C@@H](C)NC(=O)[C@H](CCCCNC(=O)CCCCCNC(=O)[C@H](Cc2ccc(O)cc2)NC(=O)[C@H](Cc2ccc(O)cc2)NC(=O)CNC(=O)[C@@H](N)CCCCN)NC1=O (cyclo(K([Ahx-Tyr-Tyr-Gly-Lys])[dA]K([Ahx-Tyr-Tyr-Gly-Lys])[dA]K([Ahx-Tyr-Tyr-Gly-Lys])[dA])) |  | Active | Active | Active | Active | Active | Active | Active | 78 |  | Active | inactive | Active | inactive | inactive | inactive | inactive | Active | inactive |
